Measurements: ChEMBL document CHEMBL1140117, “Structure-activity relationship studies for the peptide portion of the bladder epithelial cell antiproliferative factor from interstitial cystitis patients” (2008)
Active and inactive are the calls of the source. Starred links: 1 amine or outer side, 2 acyl side, 3 side chain; linkers in the order of their positions; H or OH if unused. Positions of bridges follow the written chain, without caps; N, C: chain ends. Non-standard residues stand in square brackets, D forms with d. Residues, ends and D or L forms follow the SMILES beside them. *: point of attachment. X3 = CC(=O)N[C@H]1[C@@H](O[C@H](C)[C@H](NO[*:2])C(=O)[*:1])O[C@H](CO)[C@H](O)[C@@H]1O[C@@H]1O[C@H](CO)[C@H](O)[C@H](O)[C@H]1O; X1 = CC(=O)N[C@@H]1[C@@H](O[C@@H]2O[C@H](CO)[C@H](O)[C@H](O)[C@H]2O)[C@@H](O)[C@@H](CO)O[C@@H]1*; X2 = CC1(C)OC[C@@H](C(=O)[*:2])N1[*:1]; NMeA = CN[C@@H](C)C(=O)O

system: not listed separately; assay: Antiproliferative activity against human bladder epithelial cells assessed as inhibition of [3H]thymidine incorporation after 48 hrs relative to as-APF; type: functional, Epithelial cell; set-up: scale not given: the % may be the effect or the level left
In short: (§1)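 Primary normal human bladder epithelial cells, explanted from cystoscopy biopsies, plated at 1.5 × 10⁴ cells/well in MEM with 10% heat-inactivated FBS. Congeners dissolved in acetonitrile/water (1:1), added in serum-free MEM in 10-fold dilutions up to the 25 µM assay cutoff. Incubated 48 h at 37 °C, 5% CO₂. ³H-thymidine uptake counted on filters. Activity expressed relative to the standard control run on each plate. Triplicates, at least two runs, ANOVA.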

| Compound | Activity [%] |
| --- | --- |
| CC(=O)N[C@H]1[C@@H](OC[C@H](N)C(=O)N[C@@H](CC(C)C)C(=O)N2CCC[C@H]2C(=O)N[C@@H](C)C(=O)N[C@@H](C)C(=O)N[C@H](C(=O)N[C@H](C(=O)N[C@H](C(=O)N[C@@H](C)C(=O)O)C(C)C)C(C)C)C(C)C)O[C@H](CO)[C@H](O)[C@@H]1O[C@@H]1O[C@H](CO)[C@H](O)[C@H](O)[C@H]1O (H-S(X1)LPAAVVVA-OH) | 1 |
| CC(=O)N[C@H]1[C@@H](OC[C@H](N)C(=O)N[C@H](C(=O)N2CCC[C@H]2C(=O)N[C@@H](C)C(=O)N[C@@H](C)C(=O)N[C@H](C(=O)N[C@H](C(=O)N[C@H](C(=O)N[C@@H](C)C(=O)O)C(C)C)C(C)C)C(C)C)C(C)C)O[C@H](CO)[C@H](O)[C@@H]1O[C@@H]1O[C@H](CO)[C@H](O)[C@H](O)[C@H]1O (H-S(X1)VPAAVVVA-OH) | 0.01 |
| CC(=O)N[C@H]1[C@@H](O[C@H](C)[C@H](N)C(=O)N[C@H](C(=O)N[C@@H](C)C(=O)N[C@@H](C)C(=O)N[C@@H](C)C(=O)N[C@H](C(=O)N[C@H](C(=O)N[C@H](C(=O)N[C@@H](C)C(=O)O)C(C)C)C(C)C)C(C)C)C(C)C)O[C@H](CO)[C@H](O)[C@@H]1O[C@@H]1O[C@H](CO)[C@H](O)[C@H](O)[C@H]1O (H-T(X1)VAAAVVVA-OH) | 0.3 |
| CC(=O)N[C@H]1[C@@H](O[C@H](C)[C@H](N)C(=O)N[C@H](C(=O)N2CCC[C@H]2C(=O)N[C@@H](C)C(=O)N[C@@H](C)C(=O)N[C@@H](C)C(=O)N[C@@H](C)C(=O)N[C@@H](C)C(=O)N[C@@H](C)C(=O)O)C(C)C)O[C@H](CO)[C@H](O)[C@@H]1O[C@@H]1O[C@H](CO)[C@H](O)[C@H](O)[C@H]1O (H-T(X1)VPAAAAAA-OH) | 1 |
| CC(=O)N[C@H]1[C@@H](O[C@H](C)[C@H](N)C(=O)N[C@H](C(=O)N2CCC[C@H]2C(=O)N[C@@H](C)C(=O)N[C@@H](C)C(=O)N[C@H](C(=O)N[C@H](C(=O)N[C@H](C(=O)O)C(C)C)C(C)C)C(C)C)C(C)C)O[C@H](CO)[C@H](O)[C@@H]1O[C@@H]1O[C@H](CO)[C@H](O)[C@H](O)[C@H]1O (H-T(X1)VPAAVVV-OH) | 100 |
| CC(=O)N[C@H]1[C@@H](O[C@H](C)[C@H](N)C(=O)N[C@H](C(=O)N2CCC[C@H]2C(=O)N[C@@H](C)C(=O)N[C@@H](C)C(=O)N[C@H](C(=O)N[C@H](C(=O)N[C@H](C(=O)N[C@@H](C)C(=O)N[C@@H](CS)C(=O)O)C(C)C)C(C)C)C(C)C)C(C)C)O[C@H](CO)[C@H](O)[C@@H]1O[C@@H]1O[C@H](CO)[C@H](O)[C@H](O)[C@H]1O (H-T(X1)VPAAVVVAC-OH) | 1 |
| CC(=O)N[C@H]1[C@@H](O[C@H](C)[C@H](N)C(=O)N[C@H](C(=O)N2CCC[C@H]2C(=O)N[C@@H](C)C(=O)N[C@@H](C)C(=O)N[C@H](C(=O)N[C@H](C(=O)N[C@H](C(=O)N[C@@H](CC(C)C)C(=O)O)C(C)C)C(C)C)C(C)C)C(C)C)O[C@H](CO)[C@H](O)[C@@H]1O[C@@H]1O[C@H](CO)[C@H](O)[C@H](O)[C@H]1O (H-T(X1)VPAAVVVL-OH) | 0.01 |
| CC(=O)N[C@H]1[C@@H](O[C@H](C)[C@H](N)C(=O)N[C@H](C(=O)N2CCC[C@H]2C(=O)N[C@@H](C)C(=O)N[C@@H](CO)C(=O)N[C@H](C(=O)N[C@H](C(=O)N[C@H](C(=O)N[C@@H](CO)C(=O)O)C(C)C)C(C)C)C(C)C)C(C)C)O[C@H](CO)[C@H](O)[C@@H]1O[C@@H]1O[C@H](CO)[C@H](O)[C@H](O)[C@H]1O (H-T(X1)VPASVVVS-OH) | 0.2 |
| CC(=O)N[C@H]1[C@@H](O[C@H](C)[C@H](N)C(=O)N[C@H](C(=O)N(C)[C@@H](C)C(=O)N[C@@H](C)C(=O)N[C@@H](C)C(=O)N[C@H](C(=O)N[C@H](C(=O)N[C@H](C(=O)N[C@@H](C)C(=O)O)C(C)C)C(C)C)C(C)C)C(C)C)O[C@H](CO)[C@H](O)[C@@H]1O[C@@H]1O[C@H](CO)[C@H](O)[C@H](O)[C@H]1O (H-T(X1)V[NMeA]AAVVVA-OH) | 0.05 |

system: Epithelial cell; assay: Antiproliferative activity against human bladder epithelial cells assessed as inhibition of [3H]thymidine incorporation at <25 uM after 48 hrs relative to as-APF; type: functional, cell-based; in short: as §1

| Compound | Activity |
| --- | --- |
| CC(=O)N[C@H]1[C@@H](O[C@H](C)[C@H](N)C(=O)N[C@H](C(=O)N2CCC[C@@H]2C(=O)N[C@@H](C)C(=O)N[C@@H](C)C(=O)N[C@H](C(=O)N[C@H](C(=O)N[C@H](C(=O)N[C@@H](C)C(=O)O)C(C)C)C(C)C)C(C)C)C(C)C)O[C@H](CO)[C@H](O)[C@@H]1O[C@@H]1O[C@H](CO)[C@H](O)[C@H](O)[C@H]1O | inactive |
| CC(=O)N[C@H]1[C@@H](O[C@H](C)[C@H](N)C(=O)N[C@H](C(=O)N2CCC[C@H]2C(=O)NCCCCCCCCCCCC(=O)O)C(C)C)O[C@H](CO)[C@H](O)[C@@H]1O[C@@H]1O[C@H](CO)[C@H](O)[C@H](O)[C@H]1O | inactive |
| CC(=O)N[C@H]1[C@@H](O[C@H](C)[C@H](N)C(=O)N[C@H](C(=O)N2CCC[C@H]2C(=O)N[C@@H](C)C(=O)N[C@@H](C)C(=O)N[C@H](C(=O)N[C@@H](C(=O)N[C@H](C(=O)N[C@@H](C)C(=O)O)C(C)C)C(C)C)C(C)C)C(C)C)O[C@H](CO)[C@H](O)[C@@H]1O[C@@H]1O[C@H](CO)[C@H](O)[C@H](O)[C@H]1O | inactive |
| CC(=O)N[C@H]1[C@@H](O[C@H](C)[C@H](N)C(=O)N[C@@H](CC(C)C)C(=O)N2CCC[C@H]2C(=O)N[C@@H](C)C(=O)N[C@@H](C)C(=O)N[C@H](C(=O)N[C@H](C(=O)N[C@H](C(=O)N[C@@H](C)C(=O)O)C(C)C)C(C)C)C(C)C)O[C@H](CO)[C@H](O)[C@@H]1O[C@@H]1O[C@H](CO)[C@H](O)[C@H](O)[C@H]1O (H-T(X1)LPAAVVVA-OH) | inactive |
| CC(=O)N[C@H]1[C@@H](O[C@H](C)[C@H](N)C(=O)N[C@H](C(=O)N2CCC[C@H]2C(=O)N[C@@H](C)C(=O)N[C@@H](C)C(=O)O)C(C)C)O[C@H](CO)[C@H](O)[C@@H]1O[C@@H]1O[C@H](CO)[C@H](O)[C@H](O)[C@H]1O (H-T(X1)VPAA-OH) | inactive |
| CC[C@H](C)[C@H](NC(=O)[C@H](C)NC(=O)[C@H](C)NC(=O)[C@@H]1CCCN1C(=O)[C@@H](NC(=O)[C@@H](N)[C@@H](C)O[C@H]1O[C@H](CO)[C@H](O)[C@H](O[C@@H]2O[C@H](CO)[C@H](O)[C@H](O)[C@H]2O)[C@H]1NC(C)=O)C(C)C)C(=O)N[C@H](C(=O)N[C@H](C(=O)N[C@@H](C)C(=O)O)[C@@H](C)CC)C(C)C (H-T(X1)VPAAIVIA-OH) | inactive |
| CC(=O)N[C@H]1[C@@H](O[C@H](C)[C@H](N)C(=O)N[C@H](C(=O)N2CCC[C@H]2C(=O)N[C@@H](C)C(=O)N[C@@H](C)C(=O)N[C@H](C(=O)N[C@H](C(=O)O)C(C)C)C(C)C)C(C)C)O[C@H](CO)[C@H](O)[C@@H]1O[C@@H]1O[C@H](CO)[C@H](O)[C@H](O)[C@H]1O (H-T(X1)VPAAVV-OH) | inactive |
| CC(=O)N[C@H]1[C@@H](O[C@H](C)[C@H](N)C(=O)N[C@H](C(=O)N2CCC[C@H]2C(=O)N[C@@H](C)C(=O)N[C@@H](C)C(=O)N[C@H](C(=O)N[C@H](C(=O)N[C@@H](C)C(=O)N[C@H](C(=O)O)C(C)C)C(C)C)C(C)C)C(C)C)O[C@H](CO)[C@H](O)[C@@H]1O[C@@H]1O[C@H](CO)[C@H](O)[C@H](O)[C@H]1O (H-T(X1)VPAAVVAV-OH) | inactive |
| CC(=O)N[C@H]1[C@@H](O[C@H](C)[C@H](N)C(=O)N[C@H](C(=O)N2CCC[C@H]2C(=O)N[C@@H](C)C(=O)N[C@@H](C)C(=O)N[C@H](C(=O)N[C@H](C(=O)N[C@H](C(=O)N[C@@H](C)C(=O)N[C@@H](CCC(=O)O)C(=O)O)C(C)C)C(C)C)C(C)C)C(C)C)O[C@H](CO)[C@H](O)[C@@H]1O[C@@H]1O[C@H](CO)[C@H](O)[C@H](O)[C@H]1O (H-T(X1)VPAAVVVAE-OH) | inactive |
| CC(=O)N[C@H]1[C@@H](O[C@H](C)[C@H](N)C(=O)N[C@H](C(=O)N2CCC[C@H]2C(=O)N[C@@H](C)C(=O)N[C@@H](C)C(=O)N[C@H](C(=O)N[C@H](C(=O)N[C@H](C(=O)N[C@@H](C)C(=O)N[C@@H](CCCCN)C(=O)O)C(C)C)C(C)C)C(C)C)C(C)C)O[C@H](CO)[C@H](O)[C@@H]1O[C@@H]1O[C@H](CO)[C@H](O)[C@H](O)[C@H]1O (H-T(X1)VPAAVVVAK-OH) | inactive |
| CC(=O)N[C@H]1[C@@H](O[C@H](C)[C@H](N)C(=O)N[C@H](C(=O)N2CCC[C@H]2C(=O)N[C@@H](C)C(=O)NCC(=O)N[C@H](C(=O)N[C@H](C(=O)N[C@H](C(=O)NCC(=O)O)C(C)C)C(C)C)C(C)C)C(C)C)O[C@H](CO)[C@H](O)[C@@H]1O[C@@H]1O[C@H](CO)[C@H](O)[C@H](O)[C@H]1O (H-T(X1)VPAGVVVG-OH) | inactive |
| CC(=O)N[C@H]1[C@@H](O[C@H](C)[C@H](N)C(=O)N[C@H](C(=O)N2[C@H](C(=O)N[C@@H](C)C(=O)N[C@@H](C)C(=O)N[C@H](C(=O)N[C@H](C(=O)N[C@H](C(=O)N[C@@H](C)C(=O)O)C(C)C)C(C)C)C(C)C)COC2(C)C)C(C)C)O[C@H](CO)[C@H](O)[C@@H]1O[C@@H]1O[C@H](CO)[C@H](O)[C@H](O)[C@H]1O (H-T(X1)V[X2]AAVVVA-OH) | inactive |
| CC(=O)N[C@H]1[C@@H](O[C@H](C)[C@H](N)C(=O)N[C@@H](Cc2ccc(O)cc2)C(=O)N2CCC[C@H]2C(=O)N[C@@H](C)C(=O)N[C@@H](C)C(=O)N[C@H](C(=O)N[C@H](C(=O)N[C@H](C(=O)N[C@@H](C)C(=O)O)C(C)C)C(C)C)C(C)C)O[C@H](CO)[C@H](O)[C@@H]1O[C@@H]1O[C@H](CO)[C@H](O)[C@H](O)[C@H]1O (H-T(X1)YPAAVVVA-OH) | inactive |
| CC(=O)N[C@H]1[C@@H](O[C@H](C)[C@@H]2NOC(=O)[C@H](C)NC(=O)[C@H](C(C)C)NC(=O)[C@H](C(C)C)NC(=O)[C@H](C(C)C)NC(=O)[C@H](C)NC(=O)[C@H](C)NC(=O)[C@@H]3CCCN3C(=O)[C@H](C(C)C)NC2=O)O[C@H](CO)[C@H](O)[C@@H]1O[C@@H]1O[C@H](CO)[C@H](O)[C@H](O)[C@H]1O (VPAAVVVA; linker N-C via X3) | inactive |
